For 39 molecules, cytotoxicity results are on record in ChEMBL document CHEMBL4513216, “Probing the Open Global Health Chemical Diversity Library for Multistage-Active Starting Points for Next-Generation Antimalarials” (ACS Infect Dis, 2020).

A short description of the series: Toxicity liver stage against HepG2, at 10uM. In kind it is cell-based. More on the design: test concentration 10 uM, cell line HepG2-A16-CD81EGFP. The following applies: human, HepG2-A16-CD81EGFP cells; read-out: INHIBITION
The gist of the method:
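Uninfected HepG2-A16-CD81EGFP cells, 3 × 10^3 per well, 1536-well, plated on prespotted compound at 10 μM final, parasite-free screening media added to match infected plates; puromycin 10 μM positive, DMSO 0.5% negative; run in parallel with 48 h PbLuc assay at 37 °C, 5% CO2; viability by CellTiter-Glo luminescence, normalized to controls.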

Take `Cc1ccc(-c2nnc([C@H]3CCN(C4CCC4)C3)o2)cc1`: the cytotoxicity at 10 µM was determined as 8.81%.

Regarding `Cc1ccccc1C1CCN(CCn2cc(-c3cccc(O)c3)nn2)C1` (centres undefined), the cytotoxicity at 10 µM turned out to be 18.2%.

Regarding `O=C1COC2(CCN(C(=O)[C@H]3CCCO3)CC2)CN1Cc1ccccn1`, the cytotoxicity at 10 µM was -0.524%.

In the case of `CC(C)CN(Cc1nc2c(cnn2C)c(=O)[nH]1)C(C)C`, the cytotoxicity at 10 µM is -9.96%.

For the molecule `COCC(NC(=O)NCc1sc(C)nc1C)c1ccco1` (centres undefined), the cytotoxicity at 10 µM was 6.75%.

In the case of `O=C(NCc1cnn2cccnc12)C1CC2(CCNCC2)CN1` (centres undefined), the cytotoxicity at 10 µM was -8.32%.

Turning to `COc1ccc(OC)c2c(C)cc(N(C)Cc3cc(C)on3)nc12`, the cytotoxicity at 10 µM turned out to be 1.42%.

Consider `Cc1ccccc1C(C)NC(=O)c1ccc(=O)n(C)c1` (centres undefined), for which the cytotoxicity at 10 µM turned out to be 4.31%.

For the molecule `CNC(=O)[C@@H]1C[C@@H](NC(=O)Cc2cccs2)CN1C1CCOCC1`, the cytotoxicity at 10 µM was 2.7%.

Consider `c1ccc(Cn2cc(CNC3CCc4ncnn4C3)cn2)cc1` (centres undefined), for which the cytotoxicity at 10 µM was -1.61%.

For the molecule `COc1ccc(CN2C[C@@H]3COC[C@]3(CN(C)C)C2)cc1`, the cytotoxicity at 10 µM was -1.75%.

On to `O=C(CCc1ccsc1)N1CCC(N2CCNC2=O)CC1`, for which the cytotoxicity at 10 µM is -0.546%.

Take `COCCCNC(=O)CN1CCCC1c1c(C)nn(C)c1Cl` (centres undefined): the cytotoxicity at 10 µM turned out to be 6.69%.

For the molecule `Brc1ccc(NCCCOC2CCOCC2)nc1`, the cytotoxicity at 10 µM worked out at 1.52%.

In the case of `CCn1nc(C)c2ncnc(NCCCn3ccnc3)c21`, the cytotoxicity at 10 µM turned out to be 10.3%.

`Cc1ccc(CN2CC[C@H]3[C@H]2CCN3S(C)(=O)=O)s1`: the cytotoxicity at 10 µM stood at 2.38%.

Consider `CN(C)CCNC(=O)C1Cc2nc(-c3ccccc3)sc2N1CC1CC1` (centres undefined), for which the cytotoxicity at 10 µM worked out at 5.15%.

With `CN1C[C@@H](COCC2CC2)[C@H]2CCN(Cc3ccco3)CC[C@H]2C1=O`, the cytotoxicity at 10 µM was -4.6%.

On to `Cc1sc2c(C3CCNCC3)nc(Nc3cccc(F)c3)n2c1C`, for which the cytotoxicity at 10 µM is -0.775%.

Consider `COC(=O)CN(C(=O)c1ccc(-n2ccnc2)cc1)C1CC1`, for which the cytotoxicity at 10 µM is -5%.

With `CC(C)C1CN(C(=O)c2cc(F)cc3[nH]cnc23)CCS1` (centres undefined), the cytotoxicity at 10 µM was 1.97%.

As to `Cc1c(CNC(=O)C2CCCN2C(=O)C2CC2)oc2ccccc12` (centres undefined), the cytotoxicity at 10 µM turned out to be 5.6%.

Turning to `CCCc1nc(NCCCOCC)c2c(n1)c(C)nn2CC`, the cytotoxicity at 10 µM was 21.6%.

Consider `CC(=O)c1ccc(N2CCC3(CC2)CC(=O)N(C)C3)nc1`, for which the cytotoxicity at 10 µM was -1.66%.

Consider `CCC(C)N(Cc1cccnc1)C(=O)CCSC` (centres undefined), for which the cytotoxicity at 10 µM was 0.305%.

Take `CN1CCCCC1CC(=O)Nc1ccc2ncn(C)c2c1` (centres undefined): the cytotoxicity at 10 µM is 4.18%.

In the case of `O=C(Nc1cccnc1)[C@H]1CN(Cc2nccs2)C[C@H]2OCC[C@@H]12`, the cytotoxicity at 10 µM stood at 2.88%.

As to `CCc1nc(CCNc2ncccn2)sc1C`, the cytotoxicity at 10 µM is 14.4%.

As for `O=C(NCCc1nccs1)c1n[nH]c2c1CCC2`, the cytotoxicity at 10 µM worked out at 3.89%.

On to `c1ccc(-c2nccc(N3CCc4c(ncn4C4CC4)C3)n2)cc1`, for which the cytotoxicity at 10 µM was found to be 7.22%.

With `Cc1[nH]ccc1C(=O)N1CCC2(CC1)c1nc[nH]c1CCN2S(C)(=O)=O`, the cytotoxicity at 10 µM was found to be 6.63%.

For the molecule `CN(Cc1ccc2c(c1)OCCO2)Cc1nc2c(cnn2C)c(=O)[nH]1`, the cytotoxicity at 10 µM is -4.45%.

As to `C[C@H](C(=O)N1Cc2ccccc2CC2(CCCN2C)C1)c1ccccc1` (some centres undefined), the cytotoxicity at 10 µM came out at 6.42%.

In the case of `COCc1noc(Cc2c(C)nn(C)c2C)n1`, the cytotoxicity at 10 µM is 7%.

On to `CN1CCN(C(=O)CCCc2ccccn2)c2ccc(F)cc21`, for which the cytotoxicity at 10 µM stood at 1.66%.

On to `COc1ccc(CNc2cnn(CC(F)F)c2)cc1`, for which the cytotoxicity at 10 µM was -7.47%.

For `COCc1noc(Cn2c(=O)[nH]c3ccccc32)n1`, the cytotoxicity at 10 µM turned out to be 4.84%.

On to `O=C(c1cccc(S(=O)(=O)NCCCc2ncc[nH]2)c1)N1CCOCC1`, for which the cytotoxicity at 10 µM is -11.4%.

On to `Cc1noc(C)c1CN1C[C@H](OCC(=O)N(C)C)[C@H]2OCCC[C@H]21`, for which the cytotoxicity at 10 µM was 8.34%.
